Data reported in ChEMBL document CHEMBL3407337, “Molecular design, synthesis and biological research of novel pyridyl acridones as potent DNA-binding and apoptosis-inducing agents” (Eur J Med Chem, 2015).
pIC50: −log10 of the molar value. Activity calls are given as the source filed them. The rule behind the calls is not given here.

Key:
[1] = tested on: Calf thymus DNA; test: Binding affinity to calf thymus DNA at 10 uM after 5 mins by fluorescence emmission spectroscopic method; format: nucleic-acid assay; conditions: Bos taurus
Procedure, shortened: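 Compound at final 10 μM in 5 mM Tris-HCl, 50 mM NaCl, pH 7.2. ct DNA added to final 0–100 μM. Incubated 5 min. Emission recorded with excitation 425 nm. F/F0 plotted against [DNA]/[compound].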

[2] = Antiproliferative activity against human CNE2 cells after 48 hrs by MTT assay; format: functional, cell-based; conditions: CNE-2, 48 h
Procedure, shortened: (§1)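 Adherent lines seeded at 6×10^3 cells/well and allowed 12 h attachment. Media: NCI-H520 and HeLa RPMI-1640; HepG2, MCF-7, CNE-2, A375, A172 and U118-MG DMEM; U251 MEM-EBSS; all with 10% FBS, 37 °C, 5% CO2. Dosed 48 h at final 50, 25, 10, 1 and 0.1 μM. MTT 4 h, formazan dissolved in DMSO, A490. IC50 from the dose series.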

[3] = species: Bos taurus; test: Displacement of ethidium bromide from calf thymus DNA assessed as quenching constant up to 30 uM after 5 mins by competitive binding fluorescence method
Procedure, shortened: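 EB final 10 μM with ct DNA 40 μM in Tris-HCl/50 mM NaCl, pH 7.2. Compound added at final 0, 5, 10, 20 and 30 μM. Incubated 5 min, excitation 366 nm, emission near 600 nm. Quenching constant from the Stern–Volmer fit F0/F = 1 + K[Q].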

[4] = tested on: HeLa; test: Antiproliferative activity against human HeLa cells after 48 hrs by MTT assay; format: functional, cell-based; procedure, shortened: as §1
[5] = tested on: K562; test: Induction of apoptosis in human K562 cells assessed as cleavage of caspase-3 at 1 uM after 36 hrs by Western blot analysis; format: functional, cell-based
Procedure, shortened: (§2)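 K562 cells in 6 cm dishes treated 36 h at various concentrations. Cells lysed on ice for 0.5 h and spun at 20,000 g. Protein measured by BCA. Lysates run on 12% SDS-PAGE and transferred to PVDF. Membranes blocked in 5% milk and probed overnight at 4 °C with primary antibody against cleaved caspase-9, -7, -3, cleaved PARP or Bcl-XL.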

[6] = tested on: K562; test: Induction of apoptosis in human K562 cells assessed as early apoptotic cells at 0.5 uM after 48 hrs by annexin V/PI staining based flow cytometry (reference value: 3.89 %); format: functional
[7] = tested on: K562; test: Induction of apoptosis in human K562 cells assessed as late apoptotic cells at 0.05 uM after 48 hrs by annexin V/PI staining based flow cytometry (reference value: 0.26 %); format: functional
[8] = tested on: K562; test: Induction of apoptosis in human K562 cells assessed as early apoptotic cells at 2.5 uM after 48 hrs by annexin V/PI staining based flow cytometry (reference value: 3.89 %); format: functional
[9] = tested on: K562; test: Induction of apoptosis in human K562 cells assessed as cleavage of PARP at 1 uM after 36 hrs by Western blot analysis; format: functional, cell-based; procedure, shortened: as §2
[10] = tested on: Calf thymus DNA; test: Binding affinity to calf thymus DNA assessed as increase in DNA viscosity at 6 to 36 uM by viscosity method; format: nucleic-acid assay; conditions: Bos taurus
Procedure, shortened: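 ct DNA at 200 μM in Tris-HCl buffer, compound at 6–36 μM, viscometer held at 25.0 °C. Flow times read in triplicate and averaged. η = (t−t0)/t0; (η/η0)^1/3 plotted against the compound:DNA ratio.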

[11] = tested on: U-251; test: Antiproliferative activity against human U251 cells after 48 hrs by MTT assay; format: functional, cell-based; conditions: U-251, 48 h; procedure, shortened: as §1

- Activity [1]: Active
- Kq [3]: 1 ×10⁴ /M
- pIC50 [4]: 5.42
- Activity [10]: Active
- pIC50 [11]: 6.10
Compound: Cc1cccc2c(=O)c3c(NCc4ccncc4)ccc(C(=O)NCCN(C)C)c3[nH]c12
- pIC50 [2]: 6.01
- Activity [5]: Active
- Activity [6]: 23.13%
- Activity [7]: 0.49%
- Activity [8]: 54.93%
- Activity [9]: Active
